Measured values: ChEMBL document CHEMBL2150854, “Macrocyclic Hedgehog Pathway Inhibitors: Optimization of Cellular Activity and Mode of Action Studies” (ACS Med Chem Lett, 2012)
Calls of active or inactive are those of the source. The rule behind the calls is not given here.

Key:
[1] = molecular target: Protein smoothened (Mus musculus) (UniProt P56726); assay: Inhibition of Smo in mouse C3H10T1/2 cells assessed as inhibition of human Shh-induced cell differentiation after 48 hrs by alkaline phosphatase reporter assay relative to cyclopamine; format: cell-based; details: C3H 10T1/2
How it was run: (§1)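 Murine mesenchymal C3H10T1/2 cells were induced to differentiate with Shh protein. Differentiation was read as alkaline phosphatase expression, quantified with fluorescent substrates. Uninduced cells served as baseline. IC50 was taken from dose–response curves.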

[2] = molecular target: Protein smoothened (Mus musculus) (UniProt P56726); assay: Inhibition of Smo in mouse C3H10T1/2 cells assessed as inhibition of human Shh-induced Gli1 transcriptional activity after 48 hrs by RT-PCR analysis in presence of SAG; format: cell-based; details: C3H 10T1/2
[3] = molecular target: Protein smoothened (Mus musculus) (UniProt P56726); assay: Ratio of IC50 for Smo in mouse C3H10T1/2 cells assessed as inhibition of human Shh-induced Gli1 transcriptional activity in presence of SAG to IC50 for Smo in mouse C3H10T1/2 cells assessed as inhibition of human Shh-induced Gli1 transcriptional activity; format: cell-based; details: C3H 10T1/2
[4] = molecular target: Protein smoothened (Mus musculus) (UniProt P56726); assay: Competitive inhibition of Smo in mouse C3H10T1/2 cells assessed as inhibition of purmorphamine-induced Gli1 transcriptional activity at 309 to 25000 nM by qPCR analysis; format: cell-based; details: C3H 10T1/2
[5] = molecular target: Protein smoothened (Mus musculus) (UniProt P56726); assay: Inhibition of Smo in mouse Ptch-deficient MEF cells assessed as inhibition of Shh-induced Gli-responsive betagalactosidase activity after 30 hrs by BetaGLo assay in presence of SAG; format: cell-based
How it was run: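 Ptch-/- MEF β-gal reporter cells were given an inhibitor dose range together with 20 nM SAG. β-Gal activity was read, with untreated cells and 100 nM KAAD-cyclopamine-treated cells as reference levels.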

[6] = molecular target: Protein smoothened (Mus musculus) (UniProt P56726); assay: Inhibition of Smo in mouse Ptch-deficient MEF cells assessed as inhibition of Shh-induced Gli1 transcriptional activity in presence of SAG; format: cell-based
Protein smoothened [7] = molecular target: T1, Protein smoothened (Mus musculus, UniProt P56726); assay: Inhibition of Smo in mouse Ptch-deficient MEF cells assessed as inhibition of Shh-induced Gli1 transcriptional activity; format: cell-based
Protein smoothened [8] = molecular target: T1, Protein smoothened; assay: Inhibition of Smo in mouse Ptch-deficient MEF cells assessed as inhibition of Shh-induced Gli-responsive betagalactosidase activity after 30 hrs by BetaGLo assay; format: cell-based
[9] = molecular target: Protein smoothened (Mus musculus) (UniProt P56726); details: C3H 10T1/2, at 103 to 25000 nM
[10] = molecular target: Protein smoothened (Mus musculus) (UniProt P56726); assay: Inhibition of Smo in mouse C3H10T1/2 cells assessed as inhibition of human Shh-induced Gli1 transcriptional activity after 48 hrs by RT-PCR analysis relative to cyclopamine; format: cell-based; details: C3H 10T1/2
Protein smoothened [11] = molecular target: T1, Protein smoothened; assay: Inhibition of Smo in mouse C3H10T1/2 cells assessed as inhibition of human Shh-induced Gli1 transcriptional activity after 48 hrs by RT-PCR analysis; format: cell-based, C3H 10T1/2
How it was run: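 Murine mesenchymal C3H10T1/2 cells were activated with Shh protein and exposed to inhibitor. Gli1 mRNA was quantified by real-time qPCR, normalised to Actb as internal control, and IC50 was taken from dose–response curves.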

[12] = molecular target: Protein smoothened (Mus musculus) (UniProt P56726); assay: Competitive inhibition of Smo in mouse C3H10T1/2 cells assessed as inhibition of purmorphamine-induced Gli1 transcriptional activity at 103 to 25000 nM by qPCR analysis; format: cell-based; details: C3H 10T1/2
C3H 10T1/2 [13] = assay: Effect on purmorphamine-induced Gli1 transcription in mouse C3H10T1/2 cells at 103 to 25000 nM by qPCR analysis; format: functional, cell-based
[14] = molecular target: Sonic hedgehog protein (Homo sapiens) (UniProt Q15465); assay: Inhibition of human Shh-induced mouse C3H10T1/2 cell differentiation after 48 hrs by alkaline phosphatase reporter assay relative to cyclopamine; details: C3H 10T1/2; how it was run: as §1
C3H 10T1/2 [15] = assay: Effect on SAG-induced Gli1 transcription in mouse C3H10T1/2 cells at 103 to 25000 nM by qPCR analysis; format: functional, cell-based
How it was run: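 Double-titration (Schild-type) design in murine mesenchymal C3H10T1/2 cells. Gli1 expression is induced by a series of SAG concentrations, each combined with several inhibitor concentrations. Gli1 mRNA is quantified by real-time qPCR with Actb as internal control. SAG dose–response curves are compared across inhibitor levels for shifts and for the maximal induction.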

[16] = molecular target: Protein smoothened (Mus musculus) (UniProt P56726); details: C3H 10T1/2, 55.5 to 4500 nM
C3H 10T1/2 [17] = assay: Effect on purmorphamine-induced Gli1 transcription in mouse C3H10T1/2 cells at 55.5 to 4500 nM by qPCR analysis; format: functional, cell-based

T1 sequence (P56726 whole entry): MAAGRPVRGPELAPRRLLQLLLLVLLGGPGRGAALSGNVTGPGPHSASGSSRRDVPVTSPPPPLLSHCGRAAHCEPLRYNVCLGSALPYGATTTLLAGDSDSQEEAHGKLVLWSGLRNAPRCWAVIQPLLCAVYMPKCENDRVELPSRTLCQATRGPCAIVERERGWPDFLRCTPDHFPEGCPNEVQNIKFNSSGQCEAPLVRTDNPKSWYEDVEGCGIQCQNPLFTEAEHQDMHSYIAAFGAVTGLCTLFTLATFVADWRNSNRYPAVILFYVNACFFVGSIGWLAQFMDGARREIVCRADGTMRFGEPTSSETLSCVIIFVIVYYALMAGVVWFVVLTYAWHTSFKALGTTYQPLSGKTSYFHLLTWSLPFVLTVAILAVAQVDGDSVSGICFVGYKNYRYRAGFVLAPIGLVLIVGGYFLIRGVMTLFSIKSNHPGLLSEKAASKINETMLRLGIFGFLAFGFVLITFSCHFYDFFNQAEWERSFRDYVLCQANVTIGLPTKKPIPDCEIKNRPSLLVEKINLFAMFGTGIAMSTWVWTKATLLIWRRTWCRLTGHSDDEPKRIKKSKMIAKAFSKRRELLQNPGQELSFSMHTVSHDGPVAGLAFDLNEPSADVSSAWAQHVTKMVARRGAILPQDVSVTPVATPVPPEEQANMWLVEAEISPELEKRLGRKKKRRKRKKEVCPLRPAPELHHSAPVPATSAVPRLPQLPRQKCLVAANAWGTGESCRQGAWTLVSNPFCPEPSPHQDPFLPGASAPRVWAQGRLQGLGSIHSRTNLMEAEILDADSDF
Protein smoothened (Mus musculus), sequence (P56726 whole entry): as above
Sonic hedgehog protein (Homo sapiens), sequence (Q15465 24-197 limits assumed): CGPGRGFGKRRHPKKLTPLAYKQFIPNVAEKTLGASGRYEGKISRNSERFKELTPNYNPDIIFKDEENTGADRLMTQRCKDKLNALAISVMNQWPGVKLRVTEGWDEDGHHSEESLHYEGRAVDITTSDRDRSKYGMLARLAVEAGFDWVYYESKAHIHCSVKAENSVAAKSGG

## O=C(C[C@@H]1C/C=C/CCC(=O)N[C@H](c2ccccc2)COC1=O)NCc1ccc(Cl)cc1
[1]
  Imax: 86%

## C[C@H]1[C@@H](c2ccccc2)OC(=O)CC/C=C/C[C@@H](CC(=O)NCc2ccc(Cl)cc2)C(=O)N1C
[1]
  Imax: 78%

## O=C(C[C@@H]1C/C=C/C[C@H](Cc2ccccc2)C(=O)N[C@H](c2ccccc2)COC1=O)NCc1ccc(Cl)cc1
[1]
  Imax: 106%

## O=C(C[C@@H]1C/C=C/CCC(=O)N[C@H](C2CCCCC2)COC1=O)NCc1ccc(Cl)cc1
[1]
  Imax: 75%

## C[C@H]1NC(=O)[C@H](CC(=O)NCc2ccc(Cl)cc2)C/C=C/CCC(=O)O[C@@H]1c1ccccc1
[1]
  Imax: 69%

## CC(C)[C@@H]1COC(=O)[C@H](CC(=O)NCc2ccc(Cl)cc2)C/C=C/CCC(=O)N1
[1]
  Imax: 54%

## O=C(C[C@@H]1C/C=C/CCC(=O)N[C@H](Cc2ccccc2)COC1=O)NCc1ccc(Cl)cc1
[2]
  inhibition: inactive
[3]
  Ratio IC50: 18
[4]
  inhibition: Active
[5]
  inhibition: inactive
[6]
  inhibition: inactive
Protein smoothened [7]
  IC50: 8.8 µM
[1]
  Imax: 90%
Protein smoothened [8]
  IC50: 8.1 µM
[9]
  inhibition: Active

## O=C(C[C@@H]1C/C=C/CCC(=O)OC[C@@H]2CCCN2C1=O)NCc1ccc(Cl)cc1
[1]
  Imax: 77%

## CCCC[C@@H]1COC(=O)[C@H](CC(=O)NCc2ccc(Cl)cc2)C/C=C/CCC(=O)N1
[1]
  Imax: 53%

## O=C(C[C@@H]1C/C=C/CCC(=O)N[C@@H](c2ccccc2)COC1=O)NCc1ccc(Cl)cc1
[1]
  Imax: 95%

## CC(C)N[C@H]1C/C=C/C[C@@H](CC(=O)NCc2ccc(Cl)cc2)C(=O)NC[C@@H](c2ccccc2)OC1=O
[1]
  Imax: 41%

## C[C@H]1C/C=C\C[C@@H](CC(=O)NCc2ccc(Cl)cc2)C(=O)OC[C@@H](c2ccccc2)NC1=O
[1]
  Imax: 97%

## O=C(C[C@@H]1C/C=C/CCC(=O)O[C@H](c2ccccc2)CNC1=O)NCc1cccc(Cl)c1
[1]
  Imax: 50%

## O=C(C[C@@H]1C/C=C/CCC(=O)N[C@H](c2ccc(Cl)cn2)COC1=O)NCc1ccc(Cl)cc1
[10]
  Imax: 85%
Protein smoothened [11]
  IC50: 4.3 µM

## C[C@@H]1NC(=O)[C@H](CC(=O)NCc2ccc(Cl)cc2)C/C=C/CCC(=O)O[C@@H]1c1ccccc1
[1]
  Imax: 77%

## O=C(C[C@@H]1C/C=C/CCC(=O)N[C@H](c2ccc(Cl)cc2)COC1=O)NCc1ccc(Cl)cc1
[10]
  Imax: 100%
[2]
  inhibition: inactive
[3]
  Ratio IC50: 32
[12]
  inhibition: Active
[5]
  inhibition: inactive
[6]
  inhibition: inactive
Protein smoothened [7]
  IC50: 3.5 µM
[1]
  Imax: 105%
Protein smoothened [8]
  IC50: 2 µM
[9]
  inhibition: Active
Protein smoothened [11]
  IC50: 0.4 µM

## O=C(C[C@@H]1C/C=C/CCC(=O)N[C@@H]2c3ccccc3C[C@@H]2OC1=O)NCc1ccc(Cl)cc1
[1]
  Imax: 40%

## O=C(C[C@@H]1C/C=C/CCC(=O)O[C@H](c2ccccc2)CNC1=O)NCc1ccc(Cl)cc1
C3H 10T1/2 [13]
  Activity: inactive
[14]
  Imax: 47%
C3H 10T1/2 [15]
  Activity: inactive

## O=C(C[C@@H]1C/C=C/CCC(=O)O[C@H](c2ccccc2)CNC1=O)NCCCC(F)(F)F
[1]
  Imax: 28%

## CC(C)(C)OC(=O)C[C@@H]1C/C=C/CCC(=O)N[C@H](c2ccccc2)COC1=O
[1]
  Imax: 60%

## O=C(CN1C/C=C/CCC(=O)N[C@H](c2ccccc2)COC1=O)NCc1ccc(Cl)cc1
[1]
  Imax: 47%

## CN1C[C@@H](c2ccccc2)OC(=O)CC/C=C/C[C@@H](Cc2ccc(Cl)cc2)C1=O
[1]
  Imax: 104%

## O=C(C[C@@H]1C/C=C/CCC(=O)N[C@H](c2ccc(F)cc2)COC1=O)NCc1ccc(Cl)cc1
[1]
  Imax: 90%

## C[C@H]1[C@@H](c2ccccc2)OC(=O)CCCCC[C@@H](CC(=O)NCc2ccc(Cl)cc2)C(=O)N1C
[1]
  Imax: 59%

## C[C@H]1C/C=C/C[C@@H](CC(=O)NCc2ccc(Cl)cc2)C(=O)OC[C@@H](c2ccccc2)NC1=O
[1]
  Imax: 78%

## CC1=C2C[C@H]3[C@@H](CC=C4C[C@@H](O)CC[C@@]43C)[C@@H]2CC[C@]12O[C@@H]1C[C@H](C)CN[C@H]1[C@H]2C
[2]
  inhibition: inactive
[5]
  inhibition: inactive
[6]
  inhibition: inactive
[16]
  inhibition: Active
C3H 10T1/2 [17]
  Activity: inactive
